Here are results for 10 molecules from ChEMBL document CHEMBL2086299, “Melanogenesis inhibitory and fibroblast proliferation accelerating effects of noroleanane- and oleanane-type triterpene oligoglycosides from the flower buds of Camellia japonica” (2012).

SMILES strings stand for the structures.

The nature of test [1]: Induction of proliferation of neonatal skin fibroblasts assessed as WST-8 formazan accumulation per well at 10 uM after 48 hrs by WST-8 assay relative to control. It is filed as functional, Homo sapiens, Skin fibroblast. The essentials: (§1)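 Normal human neonatal skin fibroblasts NB1RGB (DMEM 1 g/L glucose, 10% FBS, 37 °C, 5% CO2) seeded 5.0 × 10^4 cells/well in 96-well plates. Incubated 48 h with compound (DMSO, final 0.1%). Water-soluble WST-8 formazan read at 450 nm (ref 655 nm) and expressed as % of vehicle control.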

Test [2] in a line: Induction of proliferation of neonatal skin fibroblasts assessed as protein content per well at 10 uM after 48 hrs by […] relative to control. It is filed as functional, Homo sapiens, Skin fibroblast. The essentials: (§2)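 Normal human neonatal skin fibroblasts NB1RGB seeded 5.0 × 10^4 cells/well in 96-well plates. Exposed 48 h to compound (DMSO, final 0.1%). Cellular protein content determined by BCA protein assay and expressed as % of vehicle control.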

A short description of test [3]: Induction of proliferation of neonatal skin fibroblasts assessed as WST-8 formazan accumulation per well at 50 uM after 48 hrs by WST-8 assay relative to control. It is filed as functional, Homo sapiens, Skin fibroblast. The method in brief: as §1
A short description of test [4]: Induction of proliferation of neonatal skin fibroblasts assessed as protein content per well at 50 uM after 48 hrs by […] relative to control. It is filed as functional, Homo sapiens, Skin fibroblast. The method in brief: as §2
Test [5] in a line: Inhibition of melanogenesis in theophylline-stimulated mouse B16-4A5 cells at 5 uM after 72 hrs by microplate reader. It is filed as functional. On the set-up: scale not given: the % may be the effect or the level left. The method in brief: (§3)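 B16 melanoma 4A5 cells seeded 2.0 × 10^4 cells/well in 24-well plates and cultured 24 h. Then 72 h with compound plus 1 mM theophylline (DMSO, final 0.1%). Cells trypsin/EDTA-harvested, washed, lysed in 1 M NaOH (80 °C, 30 min). Lysate melanin read by OD at 405 nm (ref 655 nm). Inhibition (%) = [(A − B)/A] × 100 versus vehicle. Mean ± SEM, n = 4.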

Test [6] can be described thus: Inhibition of melanogenesis in theophylline-stimulated mouse B16-4A5 cells at 10 uM after 72 hrs by microplate reader. It is filed as functional. On the set-up: scale not given: the % may be the effect or the level left. The essentials: as §3
Test [7] in a line: Inhibition of melanogenesis in theophylline-stimulated mouse B16-4A5 cells at 20 uM after 72 hrs by microplate reader. It is filed as functional. On the set-up: scale not given: the % may be the effect or the level left. The method in brief:
as §3

Test [8] in a line: Antiproliferative activity against mouse B16-4A5 cells at 5 uM after 72 hrs by WST-8 assay. In kind it is functional. The essentials:
(§4)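 Murine B16 melanoma 4A5 cells (DMEM 4.5 g/L glucose, 10% FBS) seeded 5.0 × 10^4 cells/well in 96-well plates and cultured 24 h. Then 72 h with 1 mM theophylline plus compound (DMSO, final 0.1%). Cells washed with PBS, WST-8 formazan read at 450 nm (ref 655 nm). Inhibition (%) = [(A − B)/A] × 100 versus vehicle. Mean ± SEM, n = 4.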
(In general: Tetrazolium assays rely on reduction of a dye to a coloured formazan, in cell work by metabolically active cells.)

Test [9] can be described thus: Antiproliferative activity against mouse B16-4A5 cells at 10 uM after 72 hrs by WST-8 assay. In kind it is functional. The essentials: as §4
Test [10] in a line: Antiproliferative activity against mouse B16-4A5 cells at 20 uM after 72 hrs by WST-8 assay. In kind it is functional. The essentials:
as §4

Test [11] is described as follows: Induction of proliferation of neonatal skin fibroblasts assessed as WST-8 formazan accumulation per well at 5 uM after 48 hrs by WST-8 assay relative to control. It is filed as functional, Homo sapiens, Skin fibroblast. The method in brief:
as §1

Test [12] can be described thus: Induction of proliferation of neonatal skin fibroblasts assessed as WST-8 formazan accumulation per well at 20 uM after 48 hrs by WST-8 assay relative to control. In kind it is functional, Homo sapiens, Skin fibroblast. The essentials:
as §1

The nature of test [13]: Induction of proliferation of neonatal skin fibroblasts assessed as protein content per well at 5 uM after 48 hrs by […] relative to control. In kind it is functional, Homo sapiens, Skin fibroblast. The essentials:
as §2

Test [14] can be described thus: Induction of proliferation of neonatal skin fibroblasts assessed as protein content per well at 20 uM after 48 hrs […] relative to control. It is filed as functional, Homo sapiens, Skin fibroblast. The method in brief:
as §2

Turning to `CCC/C=C\C(=O)O[C@H]1CC(C)(C)C[C@H]2C3=CC[C@@H]4[C@@]5(C)CC[C@H](O[C@@H]6O[C@H](C(=O)O)[C@@H](O)[C@H](O[C@@H]7O[C@H](CO)[C@H](O)[C@H](O)[C@H]7O[C@@H]7O[C@@H](C)[C@H](O)[C@@H](O)[C@H]7O)[C@H]6O[C@@H]6O[C@H](CO)[C@@H](O)[C@H](O)[C@H]6O)C(C)(C)[C@@H]5CC[C@@]4(C)[C@]3(C)[C@@H](O)[C@@H](O)[C@@]12CO` [SASANQUASAPONIN I], the Activity in [1] was 34.9%; in test [2] it was 71.5%; in [3] it was 16.4%; in [4], 44.8%.
As for `C/C=C(\C)C(=O)O[C@H]1[C@H](OC(=O)/C(C)=C/C)[C@]2(CO)[C@H](O)[C@H](O)[C@]3(C)C(=CC[C@@H]4[C@@]5(C)CC[C@H](O[C@@H]6O[C@H](C(=O)O)[C@@H](O)[C@H](O[C@@H]7O[C@H](CO)[C@H](O)[C@H](O)[C@H]7O[C@@H]7O[C@@H](C)[C@H](O)[C@@H](O)[C@H]7O)[C@H]6O[C@@H]6O[C@H](CO)[C@@H](O)[C@H](O)[C@H]6O)C(C)(C)[C@@H]5CC[C@]43C)[C@@H]2CC1(C)C` [YUCHASAPONIN A], the Activity in test [1] was 16.6%; in test [2], 45.3%; in test [3] it was 16.8%; in test [4], 49.4%.
Take `C/C=C(/C)C(=O)O[C@H]1CC(C)(C)C[C@H]2C3=CC[C@@H]4[C@@]5(C)CC[C@H](O[C@@H]6O[C@H](C(=O)O)[C@@H](O)[C@H](O[C@@H]7O[C@H](CO)[C@H](O)[C@H](O)[C@H]7O[C@@H]7O[C@@H](C)[C@H](O)[C@@H](O)[C@H]7O)[C@H]6O[C@@H]6O[C@H](CO)[C@@H](O)[C@H](O)[C@H]6O)C(C)(C)[C@@H]5CC[C@@]4(C)[C@]3(C)[C@@H](O)[C@@H](O)[C@@]12CO` [SASANQUASAPONIN III]: the Activity in test [1] came out at 16.6%; in test [2], 48.6%; in test [3] it was 16.8%; in [4] it was 48.8%.
Turning to `CC1(C)CC[C@]2(C=O)[C@H](O)C[C@]3(C)C(=CC[C@@H]4[C@@]5(C)CC[C@H](O[C@@H]6O[C@H](C(=O)O)[C@@H](O)[C@H](O[C@@H]7O[C@H](CO)[C@H](O)[C@H](O)[C@H]7O[C@@H]7O[C@H](CO)[C@@H](O)[C@H](O)[C@H]7O)[C@H]6O[C@@H]6O[C@H](CO)[C@H](O)[C@H](O)[C@H]6O)C(C)(C)[C@@H]5CC[C@]43C)[C@@H]2C1` (relative stereo), the Activity in test [5] is recorded as -19.7%; in [6], 16.3%; in test [7] it was 91.6%; in test [8], 17.4%; in [9] it was 55%; in test [10], 52.8%. Besides, the Activity in test [11] is recorded as 102.1%; in [1] it was 102.5%; in test [12], 102.2%; in [13] it was 120.4%; in test [2], 120.3%; in test [14] it was 110%.
On to `O.O=C1O[C@H]([C@@H](O)CO)C(O)=C1OP(=O)([O-])[O-].[Mg+2]`, for which the Activity in test [11] is 109.2%; in [1] it was 123.7%; in [12] it was 122.8%; in test [13], 112.8%; in [2], 109.6%; in test [14] it was 117.4%.
On to `CC1(C)CC[C@]2(CO)[C@H](O)C[C@]3(C)C(=CC[C@@H]4[C@@]5(C)CC[C@H](O[C@@H]6O[C@H](C(=O)O)[C@@H](O)[C@H](O[C@@H]7O[C@H](CO)[C@H](O)[C@H](O)[C@H]7O[C@@H]7O[C@H](CO)[C@@H](O)[C@H](O)[C@H]7O)[C@H]6O[C@@H]6O[C@H](CO)[C@H](O)[C@H](O)[C@H]6O)C(C)(C)[C@@H]5CC[C@]43C)[C@@H]2C1` [CAMELLIOSIDE D], for which the Activity is listed as 0.3% in test [5]; -6.2% in [6]; 8.3% in test [7]; 16.1% in test [8]; 16.3% in test [9]; 29.5% in [10]. Moreover, the Activity came to 107.6% in test [11]; 98.6% in [1]; 108.6% in [12]; 110.7% in [13]; 113.1% in test [2]; 94.7% in [14].
Consider `C/C=C(\C)C(=O)O[C@H]1CC(C)(C)C[C@H]2C3=CC[C@@H]4[C@@]5(C)CC[C@H](O[C@@H]6O[C@H](C(=O)O)[C@@H](O)[C@H](O[C@@H]7O[C@H](CO)[C@H](O)[C@H](O)[C@H]7O[C@@H]7O[C@@H](C)[C@H](O)[C@@H](O)[C@H]7O)[C@H]6O[C@@H]6O[C@H](CO)[C@@H](O)[C@H](O)[C@H]6O)C(C)(C)[C@@H]5CC[C@@]4(C)[C@]3(C)[C@@H](O)[C@@H](O)[C@@]12CO` [SASANQUASAPONIN II], for which the Activity in test [1] amounted to 16.8%; in test [2], 53.9%; in [3], 16.5%; in test [4], 48.9%.
Consider `CC(=O)O[C@@H]1[C@H](O)[C@@H](O)[C@H](O[C@H]2[C@H](O[C@H]3CC[C@]4(C)[C@H]5CC=C6[C@@H]7CC(C)(C)CC[C@]7(O)C(=O)C[C@@]6(C)[C@]5(C)CC[C@H]4C3(C)C)O[C@H](C(=O)O)[C@@H](O)[C@@H]2O[C@@H]2O[C@H](CO)[C@H](O)[C@H](O)[C@H]2O[C@@H]2O[C@H](CO)[C@@H](O)[C@H](O)[C@H]2O)O[C@@H]1CO` [CAMELLIOSIDE B], for which the Activity in [5] is 33.1%; in test [6], 64.6%; in test [7], 95%; in test [8], 11.9%; in test [9], 26%; in [10] it was 49%. The Activity is reported as 111.5% in [11]; 121.5% in test [1]; 132.1% in test [12]; 122.3% in test [13]; 130% in [2]; 130.1% in [14].
On to `CC1(C)CC[C@]2(O)C(=O)C[C@]3(C)C(=CC[C@@H]4[C@@]5(C)CC[C@H](O[C@@H]6O[C@H](C(=O)O)[C@@H](O)[C@H](O[C@@H]7O[C@H](CO)[C@H](O)[C@H](O)[C@H]7O[C@@H]7O[C@H](CO)[C@@H](O)[C@H](O)[C@H]7O)[C@H]6O[C@H]6O[C@@H](CO)[C@@H](O)[C@@H](O)[C@@H]6O)C(C)(C)C5CC[C@]43C)[C@@H]2C1` (some centres not stated) [CAMELLIOSIDE A], for which the Activity in test [5] is 12.1%; in test [6], 36%; in test [7] it was 74.9%; in test [8] it was -3.8%; in test [9] it was 5.1%; in test [10], 19.7%. The Activity in [11] worked out at 114.6%; in test [1] it was 114.3%; in test [12] it was 113.6%; in [13] it was 120.8%; in test [2], 126.9%; in [14], 113.8%.
On to `CC1(C)CC[C@]2(O)[C@H](O)C[C@]3(C)C(=CC[C@@H]4[C@@]5(C)CC[C@H](O[C@@H]6O[C@H](C(=O)O)[C@@H](O)[C@H](O[C@@H]7O[C@H](CO)[C@H](O)[C@H](O)[C@H]7O[C@@H]7O[C@H](CO)[C@@H](O)[C@H](O)[C@H]7O)[C@H]6O[C@@H]6O[C@H](CO)[C@H](O)[C@H](O)[C@H]6O)C(C)(C)[C@@H]5CC[C@]43C)[C@@H]2C1` (relative stereo), for which the Activity stood at 21.9% in test [5]; 16.7% in test [6]; 23.3% in test [7]; 1.9% in test [8]; 4.3% in test [9]; 13.3% in test [10]. The Activity is 108.3% in [11]; 110% in [1]; 116.2% in test [12]; 113.9% in [13]; 110.6% in test [2]; 114.9% in [14].
